# Legend:
# [1] = target: T1, Mitogen-activated protein kinase 14 (Homo sapiens, UniProt Q16539); assay: Inhibition of active p38alpha
# Outline: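 Compound preincubated with active p38α; kinase activity then read by adding MK2 and its substrate (cascade format). IC50 is the mean of three experiments, SD <15%.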
# [2] = target: T1, Mitogen-activated protein kinase 14; assay: Inhibition of unactive p38alpha
# Outline: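 Unactive p38α preincubated with compound, then activated by MKK6 and diluted into an MK2 plus substrate mixture (cascade format). IC50 is the mean of three experiments, SD <15%.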
# CYP1A2 = target: T2, CYP1A2 (Homo sapiens, UniProt P05177); assay: Inhibition of CYP1A2 at 3 uM; assay type: ADME
# T2 sequence (P05177 whole entry): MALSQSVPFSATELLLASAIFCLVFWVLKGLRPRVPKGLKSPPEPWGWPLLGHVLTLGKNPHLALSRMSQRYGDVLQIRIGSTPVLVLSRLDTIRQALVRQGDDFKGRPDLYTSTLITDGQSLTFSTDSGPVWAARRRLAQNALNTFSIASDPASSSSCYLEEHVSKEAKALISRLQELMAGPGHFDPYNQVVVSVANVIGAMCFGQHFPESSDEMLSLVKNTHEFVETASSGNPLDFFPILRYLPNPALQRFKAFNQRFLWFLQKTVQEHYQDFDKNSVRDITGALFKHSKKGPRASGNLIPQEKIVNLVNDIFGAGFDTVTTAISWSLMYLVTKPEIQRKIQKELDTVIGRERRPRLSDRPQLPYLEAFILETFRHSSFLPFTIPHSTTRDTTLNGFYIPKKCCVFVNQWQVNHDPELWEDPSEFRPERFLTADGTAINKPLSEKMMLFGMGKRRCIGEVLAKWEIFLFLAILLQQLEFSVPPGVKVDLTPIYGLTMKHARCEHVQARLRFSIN
# Outline: (§1)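 Compound tested at 3 µM against a cocktail of CYP1A2, 2C9, 2D6 and 3A4; the result is given as % inhibition for each isoform.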
# hERG (KCNH2) = hERG (KCNH2) (Homo sapiens, UniProt Q12809); assay: Displacement of [3H]dofetilide from human ERG at 10 uM; settings: probe [3H]dofetilide
# hERG (KCNH2), sequence (Q12809 whole entry): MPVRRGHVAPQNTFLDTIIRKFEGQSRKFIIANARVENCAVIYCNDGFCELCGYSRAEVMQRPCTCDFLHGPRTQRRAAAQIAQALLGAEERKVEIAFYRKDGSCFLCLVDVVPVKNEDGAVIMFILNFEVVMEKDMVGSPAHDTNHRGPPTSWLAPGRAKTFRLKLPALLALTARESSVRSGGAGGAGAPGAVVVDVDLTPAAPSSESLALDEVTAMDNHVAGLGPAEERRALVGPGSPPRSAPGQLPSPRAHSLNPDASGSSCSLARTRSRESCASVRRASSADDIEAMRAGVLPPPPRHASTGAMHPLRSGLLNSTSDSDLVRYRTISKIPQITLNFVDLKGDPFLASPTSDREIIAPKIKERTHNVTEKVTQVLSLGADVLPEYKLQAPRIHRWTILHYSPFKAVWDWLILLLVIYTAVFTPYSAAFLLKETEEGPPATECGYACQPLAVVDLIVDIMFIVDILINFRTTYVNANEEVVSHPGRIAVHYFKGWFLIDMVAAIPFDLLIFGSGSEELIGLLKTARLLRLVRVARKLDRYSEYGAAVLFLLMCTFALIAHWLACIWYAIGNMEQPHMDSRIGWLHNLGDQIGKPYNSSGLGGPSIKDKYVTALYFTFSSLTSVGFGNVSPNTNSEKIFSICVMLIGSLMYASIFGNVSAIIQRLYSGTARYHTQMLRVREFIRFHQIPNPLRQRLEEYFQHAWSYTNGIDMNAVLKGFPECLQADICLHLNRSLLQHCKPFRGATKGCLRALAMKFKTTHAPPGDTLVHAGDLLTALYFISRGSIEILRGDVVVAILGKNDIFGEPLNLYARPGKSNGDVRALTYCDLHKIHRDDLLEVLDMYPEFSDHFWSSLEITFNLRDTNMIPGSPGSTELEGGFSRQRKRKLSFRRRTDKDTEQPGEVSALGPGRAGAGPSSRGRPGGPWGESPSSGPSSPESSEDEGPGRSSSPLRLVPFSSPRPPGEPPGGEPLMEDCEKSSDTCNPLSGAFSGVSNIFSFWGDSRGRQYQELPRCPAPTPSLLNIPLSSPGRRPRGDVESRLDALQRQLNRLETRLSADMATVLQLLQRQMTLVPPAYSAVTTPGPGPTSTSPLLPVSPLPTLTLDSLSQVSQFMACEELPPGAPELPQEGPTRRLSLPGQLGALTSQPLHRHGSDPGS
# CYP3A4 = CYP3A4 (Homo sapiens, UniProt P08684); assay: Inhibition of CYP3A4 at 3 uM; assay type: ADME; outline: as §1
# CYP3A4, sequence (P08684 whole entry): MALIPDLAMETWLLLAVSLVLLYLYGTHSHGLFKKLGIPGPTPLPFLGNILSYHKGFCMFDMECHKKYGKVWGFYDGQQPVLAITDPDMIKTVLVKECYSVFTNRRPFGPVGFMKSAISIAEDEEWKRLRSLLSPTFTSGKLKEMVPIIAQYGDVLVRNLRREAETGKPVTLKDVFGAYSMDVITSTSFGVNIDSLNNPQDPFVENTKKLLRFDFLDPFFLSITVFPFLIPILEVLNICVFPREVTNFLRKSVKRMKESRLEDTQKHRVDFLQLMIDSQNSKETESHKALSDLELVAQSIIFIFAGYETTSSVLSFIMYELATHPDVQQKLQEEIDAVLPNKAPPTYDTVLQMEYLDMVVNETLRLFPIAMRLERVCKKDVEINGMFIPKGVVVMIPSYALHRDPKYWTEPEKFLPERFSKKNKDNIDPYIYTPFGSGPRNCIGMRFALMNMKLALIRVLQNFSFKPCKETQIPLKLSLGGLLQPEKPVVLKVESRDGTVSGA
# [3] = Solubility of the compound in phosphate buffer at pH 6.5 by turbidimetric; assay type: physicochemical
# Outline: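 Kinetic solubility measured turbidimetrically in phosphate buffer at pH 6.5. The value is reported as a range between the minimum and maximum kinetic solubility, in µM.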
# [4] = Permeability of the compound by PAMPA method; assay type: ADME
# CYP2C9 = CYP2C9 (Homo sapiens, UniProt P11712); assay: Inhibition of CYP2C9 at 3 uM; assay type: ADME; outline: as §1
# CYP2C9, sequence (P11712 whole entry): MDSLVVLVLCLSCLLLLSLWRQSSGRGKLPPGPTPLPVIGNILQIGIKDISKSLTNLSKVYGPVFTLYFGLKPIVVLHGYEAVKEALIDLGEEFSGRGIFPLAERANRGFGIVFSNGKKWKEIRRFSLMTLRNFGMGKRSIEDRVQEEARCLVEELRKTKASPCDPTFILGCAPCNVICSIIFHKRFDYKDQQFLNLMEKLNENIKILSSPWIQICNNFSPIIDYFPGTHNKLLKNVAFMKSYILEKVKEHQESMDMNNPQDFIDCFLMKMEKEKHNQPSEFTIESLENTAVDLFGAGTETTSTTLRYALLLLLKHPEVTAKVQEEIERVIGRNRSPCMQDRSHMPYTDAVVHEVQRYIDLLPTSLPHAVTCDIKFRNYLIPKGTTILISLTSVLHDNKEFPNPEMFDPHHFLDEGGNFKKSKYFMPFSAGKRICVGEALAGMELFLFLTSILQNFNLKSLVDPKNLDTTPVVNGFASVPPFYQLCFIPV
# CYP2D6 = CYP2D6 (Homo sapiens, UniProt P10635); assay: Inhibition of CYP2D6 at 3 uM; assay type: ADME; outline: as §1
# CYP2D6, sequence (P10635 whole entry): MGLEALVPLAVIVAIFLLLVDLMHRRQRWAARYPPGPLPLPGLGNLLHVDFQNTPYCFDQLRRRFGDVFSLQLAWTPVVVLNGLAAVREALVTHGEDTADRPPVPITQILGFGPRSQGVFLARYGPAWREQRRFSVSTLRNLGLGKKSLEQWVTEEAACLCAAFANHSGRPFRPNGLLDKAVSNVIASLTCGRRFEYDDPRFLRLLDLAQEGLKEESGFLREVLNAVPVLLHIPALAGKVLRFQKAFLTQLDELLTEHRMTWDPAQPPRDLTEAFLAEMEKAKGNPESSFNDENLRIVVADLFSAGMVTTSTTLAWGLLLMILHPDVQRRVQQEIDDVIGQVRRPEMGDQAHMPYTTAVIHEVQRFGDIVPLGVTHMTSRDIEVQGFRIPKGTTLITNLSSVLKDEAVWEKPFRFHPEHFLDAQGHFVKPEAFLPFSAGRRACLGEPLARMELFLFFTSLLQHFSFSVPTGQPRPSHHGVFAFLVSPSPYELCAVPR
# T1 sequence (Q16539 whole entry): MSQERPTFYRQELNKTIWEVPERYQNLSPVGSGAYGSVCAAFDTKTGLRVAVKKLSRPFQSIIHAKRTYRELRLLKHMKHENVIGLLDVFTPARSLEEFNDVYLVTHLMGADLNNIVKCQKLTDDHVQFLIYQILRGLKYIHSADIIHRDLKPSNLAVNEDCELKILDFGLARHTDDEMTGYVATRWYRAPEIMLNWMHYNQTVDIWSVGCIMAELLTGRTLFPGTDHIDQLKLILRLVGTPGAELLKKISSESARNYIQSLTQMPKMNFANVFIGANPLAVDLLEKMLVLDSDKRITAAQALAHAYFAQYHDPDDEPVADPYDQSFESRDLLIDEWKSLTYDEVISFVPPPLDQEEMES
Compound,IC50 [1],IC50 [2],other results
CC(C)(C)c1cc(NC(=O)Nc2ccccc2)n(-c2cccc(CNC(=O)CNC(=O)c3cccnc3)c2)n1,205 nM,51 nM,–
CC(C)(C)c1cc(NC(=O)Nc2ccccc2)n(-c2cccc(CNC(=O)C3C[C@H]3C(=O)O)c2)n1 (stereo not given in full),1100 nM,30 nM,–
Cc1nccn1CC(=O)NCc1cccc(-n2nc(C(C)(C)C)cc2NC(=O)Nc2ccccc2)c1,677 nM,132 nM,–
COC(=O)NCC(=O)NCc1cccc(-n2nc(C(C)(C)C)cc2NC(=O)Nc2ccccc2)c1,287 nM,176 nM,–
Cc1cc(C(=O)NCC(=O)NCc2cccc(-n3nc(C(C)(C)C)cc3NC(=O)Nc3ccccc3)c2)no1,243 nM,38 nM,–
CC(C)(C)c1cc(NC(=O)Nc2cccc3ccccc23)n(-c2cccc(CNC(=O)CCC(=O)O)c2)n1,6 nM,5 nM,–
CC(C)(C)c1cc(NC(=O)Nc2ccccc2)n(-c2cccc(CN)c2)n1,> 16700 nM,2850 nM,–
CC(=O)NC(C)C(=O)NCc1cccc(-n2nc(C(C)(C)C)cc2NC(=O)Nc2ccccc2)c1 (stereo not given),480 nM,168 nM,–
CC(C)(C)c1cc(NC(=O)Nc2ccccc2)n(-c2cccc(CNC(=O)CN)c2)n1,2300 nM,176 nM,–
CC(C)(C)c1cc(NC(=O)Nc2ccccc2)n(-c2cccc(CNC(=O)CNC=O)c2)n1,332 nM,68 nM,–
CC(C)(C)c1cc(NC(=O)Nc2ccccc2)n(-c2cccc(CNC(=O)CNC(=O)c3ccccc3)c2)n1,441 nM,169 nM,–
CC(=O)NC1(C(=O)NCc2cccc(-n3nc(C(C)(C)C)cc3NC(=O)Nc3ccccc3)c2)CCCC1,4550 nM,715 nM,–
CC(C)(C)c1cc(NC(=O)Nc2ccccc2)n(-c2cccc(CNC(=O)Cn3ccccc3=O)c2)n1,63 nM,16 nM,inhibition at 3 µM (CYP1A2): 4%; inhibition at 10 µM (hERG (KCNH2)): 9%; inhibition at 3 µM (CYP3A4): 30%; solubility kinetic [3]: 50 µM; Papp [4]: 12.9 ×10⁻⁶ cm/s; inhibition at 3 µM (CYP2C9): 6%; inhibition at 3 µM (CYP2D6): 21%
CC(C)(C)c1cc(NC(=O)Nc2ccccc2)n(-c2cccc(CNC(=O)CN3CCCC3=O)c2)n1,296 nM,68 nM,–
Cc1ccn(CC(=O)NCc2cccc(-n3nc(C(C)(C)C)cc3NC(=O)Nc3ccccc3)c2)n1,201 nM,27.9 nM,inhibition at 3 µM (CYP1A2): 4%; inhibition at 10 µM (hERG (KCNH2)): 3%; inhibition at 3 µM (CYP3A4): 26%; solubility kinetic [3]: 100 µM; Papp [4]: 4.8 ×10⁻⁶ cm/s; inhibition at 3 µM (CYP2C9): 5%; inhibition at 3 µM (CYP2D6): 18%
CC(=O)NCC(=O)NCc1cccc(-n2nc(C(C)(C)C)cc2NC(=O)Nc2ccccc2)c1,34 nM,6 nM,inhibition at 3 µM (CYP1A2): 5%; inhibition at 10 µM (hERG (KCNH2)): -11%; inhibition at 3 µM (CYP3A4): 0%; solubility kinetic [3]: > 200 µM; Papp [4]: 7.38 ×10⁻⁶ cm/s; inhibition at 3 µM (CYP2C9): 0%; inhibition at 3 µM (CYP2D6): 2%
CC(C)(C)c1cc(NC(=O)Nc2ccccc2)n(-c2cccc(CNC(=O)C3CCCC[C@H]3C(=O)O)c2)n1 (stereo not given in full),3360 nM,57 nM,–
CC(C)(C)c1cc(NC(=O)Nc2ccccc2)n(-c2cccc(CNC(=O)C3CC=CC[C@H]3C(=O)O)c2)n1 (stereo not given in full),737 nM,14 nM,–
CC(C)(C)c1cc(NC(=O)Nc2ccccc2)n(-c2cccc(CNC(=O)CN3CCOC3=O)c2)n1,599 nM,185 nM,–
CC(C)(C)c1cc(NC(=O)Nc2ccccc2)n(-c2cccc(CNC(=O)CNC(=O)c3ccco3)c2)n1,88 nM,18 nM,–
CC(C)(C)c1cc(NC(=O)Nc2ccccc2)n(-c2cccc(CNC(=O)CCC(=O)O)c2)n1,393 nM,37 nM,–
CC(C)(C)c1cc(NC(=O)Nc2ccccc2)n(-c2cccc(CNC(=O)Cn3ccnc3)c2)n1,536 nM,231 nM,–
CC(C)(C)c1cc(NC(=O)Nc2ccccc2)n(-c2cccc(CNC(=O)Cn3cccn3)c2)n1,135 nM,48.8 nM,–
Cc1cc(C)n(CC(=O)NCc2cccc(-n3nc(C(C)(C)C)cc3NC(=O)Nc3ccccc3)c2)n1,331 nM,78.2 nM,–
CC(C)(CC(=O)NCc1cccc(-n2nc(C(C)(C)C)cc2NC(=O)Nc2ccccc2)c1)C(=O)O,3680 nM,39 nM,–
CC(=O)NCC(=O)N(C)Cc1cccc(-n2nc(C(C)(C)C)cc2NC(=O)Nc2ccccc2)c1,1600 nM,211 nM,–
CC(C)(C)c1cc(NC(=O)Nc2ccccc2)n(-c2cccc(CNC(=O)CNS(C)(=O)=O)c2)n1,649 nM,108 nM,–

# From ChEMBL document CHEMBL1208762, “Enhanced selectivity profile of pyrazole-urea based DFG-out p38alpha inhibitors” (Bioorg Med Chem Lett, 2010)
